The text below walks through data of ChEMBL document CHEMBL4513216, “Probing the Open Global Health Chemical Diversity Library for Multistage-Active Starting Points for Next-Generation Antimalarials” (ACS Infect Dis, 2020).

This series is described as follows: Toxicity liver stage against HepG2, at 10uM. In kind it is cell-based. Set-up: test concentration 10 uM, cell line HepG2-A16-CD81EGFP. The settings on record: human, HepG2-A16-CD81EGFP cells; read-out: INHIBITION
Summed up:
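Uninfected HepG2-A16-CD81EGFP cells, 3 × 10^3 per well, 1536-well, plated on prespotted compound at 10 μM final, parasite-free screening media added to match infected plates; puromycin 10 μM positive, DMSO 0.5% negative; run in parallel with 48 h PbLuc assay at 37 °C, 5% CO2; viability by CellTiter-Glo luminescence, normalized to controls.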
As for `Cc1cnc(N2CCc3cc(C(=O)O)c(N(C)C)nc3CC2)nc1`, the cytotoxicity at 10 µM is -104%.

Take `Cn1ccnc1C(=O)NC[C@@H]1OC[C@H]2CN(S(C)(=O)=O)CC[C@H]21`: the cytotoxicity at 10 µM is -99.3%.

Regarding `Cc1ccn(CC(=O)N2CC[C@@H](c3ccc4ccccc4c3)[C@H](O)C2)n1`, the cytotoxicity at 10 µM stood at 5.02%.

`COC(=O)CCNC(=O)c1nnn(-c2ccc(F)cc2)c1C1CC1`: the cytotoxicity at 10 µM is -12.1%.

Turning to `CN(C)C(=O)N1C[C@H]2CC[C@@H](C1)N(S(=O)(=O)c1cccnc1)C2`, the cytotoxicity at 10 µM was -6.55%.

Consider `c1cc(COC[C@]23COC[C@H]2CN(Cc2ccsc2)C3)ccn1`, for which the cytotoxicity at 10 µM was -90.9%.

On to `NC(=O)CCn1cc(CNCCCc2ccncc2)c2ccccc21`, for which the cytotoxicity at 10 µM stood at 7.28%.

As for `CC(c1nc(C2CC2)no1)N1CCc2c(ncn2C2CC2)C1` (centres undefined), the cytotoxicity at 10 µM was -2.52%.

For `CCOC[C@@H]1CC[C@H]2[C@H](CCN2C(=O)c2ccncc2F)O1`, the cytotoxicity at 10 µM is -2.86%.

Consider `Cc1cnn(CC2CCCCN2C(=O)c2ccc3nnc(C)n3c2)c1` (centres undefined), for which the cytotoxicity at 10 µM amounted to 7.87%.

Turning to `CCc1nnc(C2Cc3ccccc3CN2Cc2nc(C)no2)o1` (centres undefined), the cytotoxicity at 10 µM was -7.78%.

As for `CC(C)n1nc(CN(C)C)c2c1CN(C(=O)CC1CC1)CC2`, the cytotoxicity at 10 µM is -6.72%.

Turning to `CCN(CC)[C@@H]1CN(C(=O)c2ccc(C#N)cc2)[C@@H]2CCCO[C@H]12`, the cytotoxicity at 10 µM is -151%.

Take `CN1CCC(C2CCN(Cc3cccc(-n4cccn4)c3)CC2)C1` (centres undefined): the cytotoxicity at 10 µM was -6.15%.

For the compound `Cc1ccc(N(C)S(=O)(=O)c2cc(C(=O)O)cs2)c(C)c1`, the cytotoxicity at 10 µM was found to be 1.82%.

Turning to `CCNC(=O)[C@@H]1C[C@H](NC(=O)c2ccccc2C#N)CN1CCCSC`, the cytotoxicity at 10 µM is -12.7%.

Turning to `N#Cc1cnc2ccccc2c1N1CCC(C(=O)O)CC1`, the cytotoxicity at 10 µM is 4.28%.

`Cc1ncc(CN2CCCC(c3cc(C(F)(F)F)[nH]n3)C2)s1` (centres undefined): the cytotoxicity at 10 µM was -17.8%.

As for `Cn1cc(CN(CC2(O)CCNC2)C2CCCCC2)cn1` (centres undefined), the cytotoxicity at 10 µM was 17.8%.

For `CC(NCc1ccccc1O)c1ccc(-n2ccnc2)cc1` (centres undefined), the cytotoxicity at 10 µM is -46.9%.

For the compound `CC(C)(C)N1CC(C(=O)N2CC(Oc3ccc(F)cc3)C2)CC1=O` (centres undefined), the cytotoxicity at 10 µM was found to be 1.88%.

`CN(CC(=O)Nc1cc(-c2cc(Cl)cc(Cl)c2)[nH]n1)S(C)(=O)=O`: the cytotoxicity at 10 µM is 6.72%.

In the case of `Cc1cc(=O)n(CC(=O)NC(C)C)c(Nc2ccc(F)c(C)c2)n1`, the cytotoxicity at 10 µM was determined as 7.97%.

For the compound `O=C(COc1cccc(Cl)c1)N1CCOCC(O)(CN2CCCC2)C1` (centres undefined), the cytotoxicity at 10 µM is -4.68%.

With `c1cnn(Cc2cn3c(n2)CN(Cc2nccs2)CC3)c1`, the cytotoxicity at 10 µM amounted to 2.76%.

Turning to `Cc1nc(-c2ccccc2C)n(CC(=O)NC2CCCC2)n1`, the cytotoxicity at 10 µM came out at 5.48%.

Consider `Cn1ccnc1-c1nc(N2CCCCC2)ncc1-c1ccccc1F`, for which the cytotoxicity at 10 µM is 12.4%.

Turning to `CCn1c(CC2CCN(S(=O)(=O)Cc3ccccc3)CC2)nn(C)c1=O`, the cytotoxicity at 10 µM is -2.43%.

Take `Cc1cc(C)c(CNC(=O)NCC2COCCO2)c(=O)[nH]1` (centres undefined): the cytotoxicity at 10 µM was -3.81%.

With `CC(C)COC(C)C(=O)NCc1ccc(F)cc1` (centres undefined), the cytotoxicity at 10 µM is -2.9%.

On to `COCC(=O)N1Cc2ccnn2CC(COCCN(C)C)C1` (centres undefined), for which the cytotoxicity at 10 µM was 6.82%.

On to `CCS(=O)(=O)N1CCc2nc(N3CCCC3)nc(N(C)C)c2CC1`, for which the cytotoxicity at 10 µM came out at 14.3%.

With `CNS(=O)(=O)CC(=O)N(Cc1c(F)cccc1F)C1CCCC1`, the cytotoxicity at 10 µM is -1.98%.

For the compound `CCc1nccn1C1CCCN(C(=O)c2ccnc(N(C)C)c2)C1` (centres undefined), the cytotoxicity at 10 µM was found to be 0.795%.

As for `OCC1CCCN1c1cc(N2CCN(c3ccccn3)CC2)ncn1` (centres undefined), the cytotoxicity at 10 µM was determined as 3.97%.

As to `CC(C)n1cnc2c1C(C(=O)N1CCCC1)N(CC1CC1)CC2` (centres undefined), the cytotoxicity at 10 µM amounted to 6.59%.

On to `CCOC[C@@]12CCC[C@@H]1CN(C(=O)COc1ccccc1OC)C2`, for which the cytotoxicity at 10 µM is -106%.

Turning to `COCC1CN(Cc2ccoc2)Cc2cn(CC3CCCC3)nc21` (centres undefined), the cytotoxicity at 10 µM is 4.32%.

As for `O=C(CCc1ccccc1)N1C[C@@H]2CN(Cc3ccoc3)CCO[C@@H]2C1`, the cytotoxicity at 10 µM is -77.8%.

For `O=C1CCCN1Cc1nc(-c2ccsc2)no1`, the cytotoxicity at 10 µM is -5.41%.

As to `Cc1occc1C(=O)N1CCOCC2(CCN(Cc3nccs3)C2)C1` (centres undefined), the cytotoxicity at 10 µM was -6.34%.

As for `CC(=O)N1CC2(CCCN2Cc2ccc(Cl)cc2)Cc2ccccc21` (centres undefined), the cytotoxicity at 10 µM was determined as 11.9%.

With `Cc1noc(C)c1CN1CCN(Cc2cccnc2)c2ncccc2C1`, the cytotoxicity at 10 µM is -67.1%.

For the compound `COc1cccc(N2CCN(C(C(=O)O)c3ccc(OC)nc3)CC2)c1` (centres undefined), the cytotoxicity at 10 µM worked out at 14.5%.

In the case of `CS(=O)(=O)N1CCC(C(=O)N2CCN(Cc3cccc(Cl)c3)CC2)CC1`, the cytotoxicity at 10 µM came to 8.99%.

In the case of `CC(C)(C)OC(=O)N1CCCc2ccc(NCc3ccon3)cc21`, the cytotoxicity at 10 µM amounted to 10.9%.

As to `O=C(CC1CC1)N1CCN(Cc2cccnc2)c2ncccc2C1`, the cytotoxicity at 10 µM worked out at 5.15%.

With `Cn1cc(CN2CCC3(C2)CN(Cc2ccsc2)C3)cn1`, the cytotoxicity at 10 µM was -11.2%.

As to `CCC(=O)N1CCC2(CC1)COc1ccccc1S(=O)(=O)N(C)C2`, the cytotoxicity at 10 µM was -6.71%.

Consider `O=C(NCCO)c1coc(Cn2cnc3ccccc32)n1`, for which the cytotoxicity at 10 µM was -4.48%.

Regarding `COCCN1C[C@@H]2CC[C@H]1CN(Cc1cc(=O)c3cc(C)ccc3[nH]1)C2`, the cytotoxicity at 10 µM is -5.31%.

As to `O=c1cc(CN(CCO)C2CC2)nc2ccc(Br)cn12`, the cytotoxicity at 10 µM came out at 12.5%.

Regarding `Cc1ccc2c(c1)c(CNC(=O)C1CC(=O)N(C3CC3)C1)nn2C` (centres undefined), the cytotoxicity at 10 µM was -0.502%.

On to `Cc1nn(-c2ccccc2)cc1C(=O)N1CCCC(n2ccnc2)C1` (centres undefined), for which the cytotoxicity at 10 µM was -14.4%.

Turning to `Cc1cc2c(cc1C)OC1(C=C2)CCN(CC(=O)N2CCOCC2)CC1`, the cytotoxicity at 10 µM was -10.4%.

`COc1ccc2c(c1)OC1(CCN(Cc3cccc(C)c3)CC1)CC2=O`: the cytotoxicity at 10 µM came to 5.5%.

`COCCOCC(=O)Nc1ccnn1-c1ccc(Cl)cc1`: the cytotoxicity at 10 µM was -11.6%.

Consider `CC(C)(C)OC(=O)N1CSC[C@@H]1C(=O)NCc1ccncc1`, for which the cytotoxicity at 10 µM worked out at 1.17%.

As to `CCN1CC2(CCC1=O)CCN(C(=O)c1cn3cccnc3n1)CC2`, the cytotoxicity at 10 µM was -9.7%.

As to `O=C(Cc1csc(-c2nnc[nH]2)n1)N1CCCC1Cn1cccn1` (centres undefined), the cytotoxicity at 10 µM is -2.48%.

For `CN(C)c1nc2ncc(Cl)cc2cc1C#N`, the cytotoxicity at 10 µM was found to be 9.54%.

For the compound `CN1C[C@@H](NC(=O)c2ccccc2)C[C@H]1c1nc(-c2cnccn2)no1`, the cytotoxicity at 10 µM stood at 9.68%.

As for `Cc1ccc(CN2C[C@@H](C(=O)O)[C@H](c3ccccn3)C2)o1`, the cytotoxicity at 10 µM is -3.88%.

Take `CN(C)c1ccc(CNCc2cnc(N3CCOCC3)nc2)cn1`: the cytotoxicity at 10 µM came out at 9.44%.

Take `CC(=O)NC1CCc2ccc(S(=O)(=O)NCc3ncccc3C)cc21` (centres undefined): the cytotoxicity at 10 µM worked out at 10.4%.

As to `O=S(=O)(Cc1ccc(F)c(Cl)c1)NC(CO)c1ccco1` (centres undefined), the cytotoxicity at 10 µM is -3.49%.

For `CC(=O)N1Cc2ccccc2CC1C(=O)Nc1ccc(C)cn1` (centres undefined), the cytotoxicity at 10 µM was -0.147%.

As for `Cc1nsc(C(=O)NCCCc2ccccc2)n1`, the cytotoxicity at 10 µM was -0.449%.

As for `Cc1cc(O)c(OCC(=O)Nc2nc3c(s2)CCCCC3)cn1`, the cytotoxicity at 10 µM amounted to 3.93%.

Take `Cc1nnc(C[C@@H]2COC[C@H]3CN(C(=O)c4ccco4)C[C@@H]23)o1`: the cytotoxicity at 10 µM is -8.75%.

For `COCCNC(=O)N1CCCCC1CNC(=O)Nc1ccccc1` (centres undefined), the cytotoxicity at 10 µM is -0.244%.

As for `COCC(=O)N1CCc2c(nnn2C)C1COCCN1CCCC1` (centres undefined), the cytotoxicity at 10 µM is 11.6%.

`COc1ccc(C2CCCCCN2Cc2nnc(C)o2)cc1` (centres undefined): the cytotoxicity at 10 µM is -7.12%.

Take `CCn1ncc(CN(C)C(=O)c2cc(C(F)(F)F)n(C)n2)c1C`: the cytotoxicity at 10 µM was 3.87%.

As to `CCn1cc(CN2CCN(CC(O)c3ccc(C)cc3C)CC2)cn1` (centres undefined), the cytotoxicity at 10 µM is -24.6%.

For the compound `CN(C(=O)C1(C#N)CCCCC1)c1nccs1`, the cytotoxicity at 10 µM is 0.658%.

For the compound `CC(=O)c1cccc(NCC(=O)NC(N)=O)c1`, the cytotoxicity at 10 µM came to 2.54%.

`CN(C(=O)c1cccc(NCC(=O)O)c1)C(C1CC1)C1CC1`: the cytotoxicity at 10 µM is 5.01%.

Take `c1cnc2c(c1)cc([C@@H]1CCCO1)n2CCN1CCOCC1`: the cytotoxicity at 10 µM is -19.7%.

For the compound `CC(C)S(=O)(=O)N1CCN(C(=O)c2cnn(C)c2Cl)CC1`, the cytotoxicity at 10 µM came to 1.6%.

Turning to `Cc1c(CN2CCOCC2)c(O)n(CCO)c(=O)c1C#N`, the cytotoxicity at 10 µM was -2.78%.

Take `CN(C)C(=O)N1CCC2(CCCN(Cc3cnn(C)c3)C2)C1` (centres undefined): the cytotoxicity at 10 µM was determined as 4.91%.

Consider `CN(C)C[C@@H]1CN(C(=O)CCC2CCCC2)C[C@@H]1CO`, for which the cytotoxicity at 10 µM was -2.94%.

With `O=C(COc1cc(Cl)cc(Cl)c1)NCc1nncn1C1CC1`, the cytotoxicity at 10 µM is -11.5%.

With `Cc1cc(NCCC(=O)NC2CCCC2)nc(-c2ccncc2)n1`, the cytotoxicity at 10 µM is 2.25%.

As for `COCCN1C(=O)CO[C@H]2CN(CCCc3ccccc3)C[C@H]21`, the cytotoxicity at 10 µM was 52.8%.

Turning to `CCc1nc(CN2CCCC(NCc3nnc(C4CC4)n3C)C2)no1` (centres undefined), the cytotoxicity at 10 µM was -2.97%.

With `CC(NC(=O)N1CCc2ccccc21)c1nncn1C` (centres undefined), the cytotoxicity at 10 µM is -5.3%.

In the case of `Cc1ccc(N2C[C@H](C(=O)NCC3CC3)[C@@H]3CCO[C@@H]3C2)nn1`, the cytotoxicity at 10 µM is -67.6%.

With `Cn1cc(C(=O)N[C@@H]2CN(Cc3cccnc3)[C@@H]3CCCO[C@@H]32)cn1`, the cytotoxicity at 10 µM was 1.18%.

For `Cc1nn(CC(=O)N2CCN(Cc3cccnc3)CC2)c(C)c1Cl`, the cytotoxicity at 10 µM is 0.612%.

As to `CC(=O)N(C)C(c1cccc(F)c1)c1ccccn1` (centres undefined), the cytotoxicity at 10 µM is -1.63%.

Take `CCC(C)N(Cc1ccsc1)C(=O)c1ccc2[nH]nnc2c1` (centres undefined): the cytotoxicity at 10 µM was determined as 13.3%.

`O=C(C1CCOCC1)N1C[C@H]2CCC[C@@]2(COCc2ccccn2)C1`: the cytotoxicity at 10 µM is -112%.
